Consider seven molecules from ChEMBL document CHEMBL1221374, “Synthesis, proapoptotic screening, and structure-activity relationships of novel aza-lupane triterpenoids” (Bioorg Med Chem Lett, 2010).

The nature of experiment [1]: Cytotoxicity against human LN229 cells after 72 hrs by MTS assay. The experiment is classed as functional, cell-based. The following applies: LN-229, 72 h. An outline of the steps:
(§1)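 Cells (1 × 10^4/well) seeded the evening before. Compounds were taken from 10 mM DMSO stock into growth medium and tested at 2, 10, 25, 50 and 75 µM, four wells each, with DMSO-matched controls. Exposure was 72 h, then MTS reagent for 1.5-4 h at 37 °C, and formazan A490 was read against DMSO-treated cells. IC50 is the mean of four wells from one experiment, or of three experiments where stated.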

In another experiment the test system is MCF7. As to the kind of experiment: Cytotoxicity against human MCF7 cells after 72 hrs by MTS assay. It is filed as functional, cell-based. The settings on record: MCF7, 72 h. In short, it runs like this: as §1
(Tetrazolium dyes change colour on reduction, which living cells bring about.)

For the next experiment, the system named is A-375. As to the kind of experiment: Cytotoxicity against human A375 cells after 72 hrs by MTS assay. The following applies: A-375, 72 h. The experiment is classed as functional, cell-based. An outline of the steps:
as §1

A further experiment has as its system Daoy. Briefly: Cytotoxicity against human DaOY cells after 72 hrs by MTS assay. The experiment is classed as functional, cell-based. An outline of the steps: as §1
In the next experiment the test system is SK-MEL-2. Briefly: Cytotoxicity against human SK-MEL-2 cells after 72 hrs by MTS assay. The experiment is classed as functional, cell-based. The settings on record: SK-MEL-2, 72 h. In short, it runs like this:
as §1

Experiment [2] relates to SK-MEL-2 (Homo sapiens). Briefly: Induction of apoptosis in human SK-MEL-2 cells assessed as apoptotic cells at 7.5 uM after 16 hrs by annexin assay.
The subject of experiment [3] is SK-MEL-2 (Homo sapiens). Briefly: Induction of apoptosis in human SK-MEL-2 cells assessed as necrotic cells at 7.5 uM after 16 hrs by annexin assay.
For another experiment, the system named is HT-29. Briefly: Cytotoxicity against human HT-29 cells after 72 hrs by MTS assay. It is filed as functional, cell-based. The following applies: HT-29, 72 h. In short, it runs like this:
as §1

Experiment [4] relates to OVCAR-3. As to the kind of experiment: Cytotoxicity against human OVCAR-3 cells after 120 hrs by MTS assay. The following applies: OVCAR-3, 120 h.
The subject of experiment [5] is OVCAR-3. As to the kind of experiment: Cytotoxicity against human OVCAR-3 cells after 72 hrs by MTS assay. The settings on record: OVCAR-3, 72 h. It is filed as functional, cell-based.

A value given as a limit tells only on which side of the number the result lay.

As usually defined, the IC50 is the concentration that inhibits the measured activity by half. Low values mean higher potency, high ones lower potency. As to `C=C(CNCCO)[C@@H]1CC[C@]2(CO)CC[C@]3(C)[C@H](CC[C@@H]4[C@@]5(C)CCC(NCCc6ccc(O)cc6)C(C)(C)[C@@H]5CC[C@]43C)[C@@H]12` (some centres undefined), the 50% inhibitory concentration (IC50) in experiment [1] is 14 µM; with MCF7, 4 µM; in the experiment on A-375, 2 µM; in the experiment on Daoy, below 2 µM; in the experiment on SK-MEL-2, 5 µM; in the experiment on HT-29 it was below 2 µM. Besides, the midpoint of inhibition with OVCAR-3 [4], the IC50, lay at 40 µM. Moreover, the Activity was above 60% in the experiment with SK-MEL-2 (Homo sapiens) [2] and below 15% in the experiment with SK-MEL-2 (Homo sapiens) [3].
As for `C=C(CNCCO)[C@@H]1CC[C@]2(CO)CC[C@]3(C)[C@H](CC[C@@H]4[C@@]5(C)CCC(N)C(C)(C)[C@@H]5CC[C@]43C)[C@@H]12` (some centres undefined), the half-maximal inhibitory concentration (IC50) in [1] is 12 µM; with MCF7, 2 µM; in the experiment with A-375, 5 µM; with Daoy it was 5 µM; with SK-MEL-2, 6 µM; in the experiment with HT-29, below 2 µM. The Activity in the experiment with SK-MEL-2 (Homo sapiens) [2] was above 60%; in the experiment with SK-MEL-2 (Homo sapiens) [3] it was below 15%.
As for `C=C(C)[C@@H]1CC[C@]2(C(=O)O)CC[C@]3(C)[C@H](CC[C@@H]4[C@@]5(C)CCC(NCCc6ccc(O)cc6)C(C)(C)[C@@H]5CC[C@]43C)[C@@H]12` (some centres undefined), the half-inhibitory concentration (IC50) is 5 µM in experiment [1]; 6 µM in the experiment on MCF7; 5 µM in the experiment on A-375; 6 µM in the experiment on Daoy; 6 µM in the experiment on SK-MEL-2; 6 µM in the experiment on OVCAR-3 [5]. The 50% inhibitory concentration (IC50) in the experiment with HT-29 turned out to be 4 µM.
As to `C=C(CNCCc1ccc(O)cc1)[C@@H]1CC[C@]2(CO)CC[C@]3(C)[C@H](CC[C@@H]4[C@@]5(C)CCC(N)C(C)(C)[C@@H]5CC[C@]43C)[C@@H]12` (some centres undefined), the concentration for half-maximal inhibition (IC50) in experiment [1] is below 2 µM; with MCF7 it was 5 µM; in the experiment with A-375, below 2 µM; in the experiment with Daoy, below 2 µM; in the experiment with SK-MEL-2, 3 µM; in the experiment on HT-29, 2 µM. The Activity was above 60% in the experiment with SK-MEL-2 (Homo sapiens) [2] and below 15% in the experiment with SK-MEL-2 (Homo sapiens) [3].
Regarding `C=C(CO)[C@@H]1CC[C@]2(CO)CC[C@]3(C)[C@H](CC[C@@H]4[C@@]5(C)CC[C@H](NCCO)C(C)(C)[C@@H]5CC[C@]43C)[C@@H]12`, the IC50 in experiment [1] is 37 µM; with MCF7, 41 µM; with A-375, 16 µM; in the experiment with Daoy it was 29 µM; in the experiment with SK-MEL-2, 34 µM; in the experiment with OVCAR-3 [5] it was 39 µM. The molecule also came in with an IC50 with HT-29 of 65 µM.
In the case of `C=C(CNCCc1ccc(O)cc1)[C@@H]1CC[C@]2(CO)CC[C@]3(C)[C@H](CC[C@@H]4[C@@]5(C)CCC(NCCO)C(C)(C)[C@@H]5CC[C@]43C)[C@@H]12` (some centres undefined), the half-maximal inhibitory concentration (IC50) turned out to be 6 µM in experiment [1]; 5 µM in the experiment on MCF7; 5 µM in the experiment on A-375; 2 µM in the experiment on Daoy; 6 µM in the experiment with SK-MEL-2; 5 µM in the experiment on HT-29. The Activity in the experiment on SK-MEL-2 (Homo sapiens) [2] was above 60%; with SK-MEL-2 (Homo sapiens) [3], below 15%.
Regarding `C=C(C)[C@@H]1CC[C@]2(CO)CC[C@]3(C)[C@H](CC[C@@H]4[C@@]5(C)CCC(NCCO)C(C)(C)[C@@H]5CC[C@]43C)[C@@H]12` (some centres undefined), the half-maximal inhibitory concentration (IC50) in [1] was 4 µM; in the experiment on MCF7, 5 µM; in the experiment with A-375, 2 µM; with Daoy it was 6 µM; in the experiment on SK-MEL-2 it was below 2 µM; in the experiment with OVCAR-3 [5], 5 µM. For the same molecule, in the experiment on HT-29, the half-inhibitory concentration (IC50) amounted to 2 µM.
